Values after ≈ are worked out from the molar mass of the structure shown.
What follows are compounds tested on Human alphaherpesvirus 2 (assay: Antiviral activity against Herpes Simplex Virus-2(196)). Settings: not given.
Format: functional
With CCCCCc1cn([C@H]2C[C@H](O)[C@@H](CO)O2)c(=O)[nH]c1=O the MIC50 was > 400 µg/mL.
For CC(C)c1cn([C@H]2C[C@@H]3OP(=O)(O)OC[C@H]3O2)c(=O)[nH]c1=O.N, the MIC50 was > 200 µg/mL.
In the case of CCCc1cn([C@H]2C[C@@H]3OP(=O)(O)OC[C@H]3O2)c(=O)[nH]c1=O.N, the MIC50 is reported as > 400 µg/mL.
CCCCCCCCc1cn([C@H]2C[C@H](O)[C@@H](CO)O2)c(=O)[nH]c1=O was tested, and the MIC50 was > 100 µg/mL.

Each compound was assayed on Human alphaherpesvirus 2 (assay: Antiviral activity against Herpes Simplex Virus-2(G)). Settings: not given.
Format: functional
CCCCCc1cn([C@H]2C[C@H](O)[C@@H](CO)O2)c(=O)[nH]c1=O was tested, and the MIC50 was 70 µg/mL (≈ 235 µM).
With CC(C)c1cn([C@H]2C[C@@H]3OP(=O)(O)OC[C@H]3O2)c(=O)[nH]c1=O.N the MIC50 was > 200 µg/mL.
For CCCc1cn([C@H]2C[C@@H]3OP(=O)(O)OC[C@H]3O2)c(=O)[nH]c1=O.N, the MIC50 was 400 µg/mL.
CCCCCCCCc1cn([C@H]2C[C@H](O)[C@@H](CO)O2)c(=O)[nH]c1=O was tested, and the MIC50 was 100 µg/mL (≈ 294 µM).

Each compound was assayed on Human alphaherpesvirus 2 (assay: Antiviral activity against Herpes Simplex Virus-2(Lyons)). Settings: not given.
Format: functional
CCCCCc1cn([C@H]2C[C@H](O)[C@@H](CO)O2)c(=O)[nH]c1=O was tested, and the MIC50 was 70 µg/mL (≈ 235 µM).
In the case of CC(C)c1cn([C@H]2C[C@@H]3OP(=O)(O)OC[C@H]3O2)c(=O)[nH]c1=O.N, the MIC50 is reported as > 200 µg/mL.
With CCCc1cn([C@H]2C[C@@H]3OP(=O)(O)OC[C@H]3O2)c(=O)[nH]c1=O.N the MIC50 was 400 µg/mL.
For CCCCCCCCc1cn([C@H]2C[C@H](O)[C@@H](CO)O2)c(=O)[nH]c1=O, the MIC50 was 100 µg/mL (≈ 294 µM).

Each compound was assayed on Human alphaherpesvirus 1 (assay: Antiviral activity against Herpes Simplex Virus-1(F)). Settings: not given.
Format: functional
CCCCCc1cn([C@H]2C[C@H](O)[C@@H](CO)O2)c(=O)[nH]c1=O was tested, and the MIC50 was 10 µg/mL (≈ 33.5 µM).
With CC(C)c1cn([C@H]2C[C@@H]3OP(=O)(O)OC[C@H]3O2)c(=O)[nH]c1=O.N the MIC50 was > 200 µg/mL.
For CCCc1cn([C@H]2C[C@@H]3OP(=O)(O)OC[C@H]3O2)c(=O)[nH]c1=O.N, the MIC50 was 300 µg/mL.
CCCCCCCCc1cn([C@H]2C[C@H](O)[C@@H](CO)O2)c(=O)[nH]c1=O was tested, and the MIC50 was > 100 µg/mL.

The compounds below were run on Human alphaherpesvirus 1 (assay: Antiviral activity against Herpes Simplex Virus-1(KOS)). Settings: not given.
Format: functional
For CCCCCc1cn([C@H]2C[C@H](O)[C@@H](CO)O2)c(=O)[nH]c1=O, the MIC50 was 20 µg/mL (≈ 67 µM).
CC(C)c1cn([C@H]2C[C@@H]3OP(=O)(O)OC[C@H]3O2)c(=O)[nH]c1=O.N was tested, and the MIC50 was > 200 µg/mL.
CCCc1cn([C@H]2C[C@@H]3OP(=O)(O)OC[C@H]3O2)c(=O)[nH]c1=O.N showed an MIC50 of 150 µg/mL.
With CCCCCCCCc1cn([C@H]2C[C@H](O)[C@@H](CO)O2)c(=O)[nH]c1=O the MIC50 was > 100 µg/mL.

What follows are compounds tested on Human alphaherpesvirus 1 (assay: Antiviral activity against Herpes Simplex Virus-1 (McIntyre)). Settings: not given.
Format: functional
With CCCCCc1cn([C@H]2C[C@H](O)[C@@H](CO)O2)c(=O)[nH]c1=O the MIC50 was 40 µg/mL (≈ 134 µM).
For CC(C)c1cn([C@H]2C[C@@H]3OP(=O)(O)OC[C@H]3O2)c(=O)[nH]c1=O.N, the MIC50 was > 200 µg/mL.
Work on CCCc1cn([C@H]2C[C@@H]3OP(=O)(O)OC[C@H]3O2)c(=O)[nH]c1=O.N yielded an MIC50 of 150 µg/mL.
For CCCCCCCCc1cn([C@H]2C[C@H](O)[C@@H](CO)O2)c(=O)[nH]c1=O, the MIC50 was > 100 µg/mL.

Each compound was assayed on L1210 (assay: Cytostatic activity against proliferation of L1210/0 cells). Settings: Mus musculus, read-out: ID50 (the source's name).
Format: functional
Outline: (§1)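 Murine leukemia L1210 cells: parental L1210/0 and L1210/BdUrd, a thymidine-kinase-deficient mutant selected from L1210/0 by growth in the presence of 260 µg/mL 5-bromo-2'-deoxyuridine. Value is the dose inhibiting tumor cell proliferation by 50% (ID50).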
CCCCCc1cn([C@H]2C[C@H](O)[C@@H](CO)O2)c(=O)[nH]c1=O was tested, and the IC50 was 476 µg/mL (≈ 1600 µM).
CC(C)c1cn([C@H]2C[C@@H]3OP(=O)(O)OC[C@H]3O2)c(=O)[nH]c1=O.N was tested, and the IC50 was > 500 µg/mL.
CCCc1cn([C@H]2C[C@@H]3OP(=O)(O)OC[C@H]3O2)c(=O)[nH]c1=O.N was tested, and the IC50 was > 500 µg/mL.
CCCCCCCCc1cn([C@H]2C[C@H](O)[C@@H](CO)O2)c(=O)[nH]c1=O gave an IC50 of 66 µg/mL (≈ 194 µM).

These compounds were tested on L1210 (assay: Cytostatic activity against proliferation of L1210/BdU cells). Settings: Mus musculus, read-out: ID50 (the source's name).
Format: functional
Outline: as §1
In the case of CCCCCc1cn([C@H]2C[C@H](O)[C@@H](CO)O2)c(=O)[nH]c1=O, the IC50 is reported as 477 µg/mL (≈ 1600 µM).
CC(C)c1cn([C@H]2C[C@@H]3OP(=O)(O)OC[C@H]3O2)c(=O)[nH]c1=O.N was tested, and the IC50 was > 500 µg/mL.
In the case of CCCc1cn([C@H]2C[C@@H]3OP(=O)(O)OC[C@H]3O2)c(=O)[nH]c1=O.N, the IC50 is reported as > 500 µg/mL.
Compound CCCCCCCCc1cn([C@H]2C[C@H](O)[C@@H](CO)O2)c(=O)[nH]c1=O has an IC50 of 72 µg/mL (≈ 212 µM).

What follows are compounds tested on Raji (assay: Cytostatic activity against proliferation of Raji/0 cells). Settings: Homo sapiens, read-out: ID50 (the source's name).
Format: functional
CCCCCc1cn([C@H]2C[C@H](O)[C@@H](CO)O2)c(=O)[nH]c1=O was tested, and the IC50 was 334 µg/mL (≈ 1120 µM).
In the case of CC(C)c1cn([C@H]2C[C@@H]3OP(=O)(O)OC[C@H]3O2)c(=O)[nH]c1=O.N, the IC50 is reported as > 500 µg/mL.
With CCCc1cn([C@H]2C[C@@H]3OP(=O)(O)OC[C@H]3O2)c(=O)[nH]c1=O.N the IC50 was > 500 µg/mL.
For CCCCCCCCc1cn([C@H]2C[C@H](O)[C@@H](CO)O2)c(=O)[nH]c1=O, the IC50 was 52 µg/mL (≈ 153 µM).

Each compound was assayed on Raji (assay: Cytostatic activity against proliferation of Raji/TK cells). Settings: Homo sapiens, read-out: ID50 (the source's name).
Format: functional
Compound CCCCCc1cn([C@H]2C[C@H](O)[C@@H](CO)O2)c(=O)[nH]c1=O has an IC50 of 328 µg/mL (≈ 1100 µM).
In the case of CC(C)c1cn([C@H]2C[C@@H]3OP(=O)(O)OC[C@H]3O2)c(=O)[nH]c1=O.N, the IC50 is reported as > 500 µg/mL.
In the case of CCCc1cn([C@H]2C[C@@H]3OP(=O)(O)OC[C@H]3O2)c(=O)[nH]c1=O.N, the IC50 is reported as > 500 µg/mL.
Compound CCCCCCCCc1cn([C@H]2C[C@H](O)[C@@H](CO)O2)c(=O)[nH]c1=O has an IC50 of 140 µg/mL (≈ 411 µM).

These compounds were tested on Vesicular stomatitis virus (assay: Antiviral activity against vesicular stomatitis virus). Settings: not given.
Format: functional
In the case of CCCCCc1cn([C@H]2C[C@H](O)[C@@H](CO)O2)c(=O)[nH]c1=O, the MIC50 is reported as > 400 µg/mL.
For CC(C)c1cn([C@H]2C[C@@H]3OP(=O)(O)OC[C@H]3O2)c(=O)[nH]c1=O.N, the MIC50 was > 200 µg/mL.
CCCc1cn([C@H]2C[C@@H]3OP(=O)(O)OC[C@H]3O2)c(=O)[nH]c1=O.N was tested, and the MIC50 was > 400 µg/mL.
For CCCCCCCCc1cn([C@H]2C[C@H](O)[C@@H](CO)O2)c(=O)[nH]c1=O, the MIC50 was > 100 µg/mL.

Each compound was assayed on Vaccinia virus (assay: Antiviral activity against vaccinia virus). Settings: Orthopoxvirus vaccinia.
Format: functional
CCCCCc1cn([C@H]2C[C@H](O)[C@@H](CO)O2)c(=O)[nH]c1=O showed an MIC50 of 300 µg/mL (≈ 1010 µM).
In the case of CC(C)c1cn([C@H]2C[C@@H]3OP(=O)(O)OC[C@H]3O2)c(=O)[nH]c1=O.N, the MIC50 is reported as > 200 µg/mL.
In the case of CCCc1cn([C@H]2C[C@@H]3OP(=O)(O)OC[C@H]3O2)c(=O)[nH]c1=O.N, the MIC50 is reported as > 400 µg/mL.
CCCCCCCCc1cn([C@H]2C[C@H](O)[C@@H](CO)O2)c(=O)[nH]c1=O was tested, and the MIC50 was 7 µg/mL (≈ 20.6 µM).
